Screening data deposited in PubChem BioAssay by several laboratories.
A3G deaminase = blocks human APOBEC3G single-stranded DNA deamination. recombinant A3G, ssDNA deamination FAM/TAMRA fluorescence. inhibition, % at 20 µM. hit rate 0.28% among 330,000. Q9HC16. AID 493012;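 active means inhibition of at least 40% at 20 µM, with no more than 30% in the related APOBEC3A deaminase screen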
Target sequence (Q9HC16 whole entry, looked up): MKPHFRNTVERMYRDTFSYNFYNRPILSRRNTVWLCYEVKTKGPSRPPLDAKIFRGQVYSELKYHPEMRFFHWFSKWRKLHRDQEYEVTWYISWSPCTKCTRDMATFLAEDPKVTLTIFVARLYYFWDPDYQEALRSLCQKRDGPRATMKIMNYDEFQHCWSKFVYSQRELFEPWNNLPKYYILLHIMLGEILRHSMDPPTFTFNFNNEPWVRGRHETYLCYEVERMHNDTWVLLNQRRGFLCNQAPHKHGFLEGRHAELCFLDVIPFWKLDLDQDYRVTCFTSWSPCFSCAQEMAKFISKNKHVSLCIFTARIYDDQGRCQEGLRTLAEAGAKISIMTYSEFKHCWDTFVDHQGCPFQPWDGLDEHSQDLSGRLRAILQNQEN
PfGluPho inh = PfG6PD (Plasmodium falciparum) enzyme inhibition; PfGluPho enzyme, NADPH resazurin-diaphorase fluorescence; inhibition, % at 20 µM; hit rate 0.78% among 350,000; AID 504690;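 active means inhibition reaching at least a set limit at 20 µM in the primary screen, cut at about 59% in these data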
SUMO HTRF inh = blocks human SUMOylation mediated by UBC9; P63279; HTRF SUMOylation assay, SAE1/SAE2 + UBC9, in vitro; inhibition, % at 35 µM; hit rate 0.36% among 290,000; AID 2006; in the data active means inhibition above about 50%, passing the limit was not always enough
HKDC1 inhibitor = blocks human hexokinase HKDC1 activity | recombinant HKDC1, G6PDH/diaphorase resazurin coupled fluorescence | Q2TB90 | AID 493160 | hit rate 0.16% among 340,000 | inhibition, % at 20 µM;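 active means inhibition above about 35% when tested at 20 µM, limit read from the data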
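Assay system: recombinant HKDC1 hexokinase; detection: coupled resazurin fluorescence, excitation 525 nm, emission 613 nm; benchmarks: DMSO-plus-enzyme-mix negative control, buffer-substituted positive control; compound dosing: single 20 µM dose; schedule: 90 min at room temperature in dark; also added: glucose plus 1 mM ATP as hexokinase substrates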
PfM18AAP inh = PfM18AAP enzyme inhibition. recombinant PfM18AAP, H-Glu-NHMec fluorogenic cleavage. inhibition, % at 7.35 µM. hit rate 1.2% among 290,000;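 active means inhibition above the campaign mean inhibition over all tested compounds plus 3 SD, cut at about 28% in these data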
APOBEC3A inh = blocks human APOBEC3A ssDNA deamination | recombinant A3A, FAM/TAMRA ssDNA deamination fluorescence | hit rate 0.41% among 330,000 | P31941 | inhibition, % at 20 µM;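 active means at least 40% inhibition at 20 µM here, with at most 30% in a related deaminase screen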
Target sequence (P31941 whole entry, looked up): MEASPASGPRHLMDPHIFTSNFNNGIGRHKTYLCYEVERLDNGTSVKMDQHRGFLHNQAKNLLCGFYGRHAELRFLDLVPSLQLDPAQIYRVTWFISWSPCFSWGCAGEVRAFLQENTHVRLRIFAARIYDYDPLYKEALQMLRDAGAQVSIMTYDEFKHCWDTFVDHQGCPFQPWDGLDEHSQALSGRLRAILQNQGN
PfG6PD confirm = PfG6PD inhibition, single-dose confirmed; shares compounds with PfGluPho inh; recombinant PfGluPho, NADPH-diaphorase-resazurin fluorescence; inhibition, % at 20 µM; hit rate 34% among 2,400;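 active means inhibition of at least 50% at 20 µM in any single replicate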
Diaphorase 10uM = inhibits diaphorase or oxidizes, flagging false PfG6PD hits; AID 504862; shares compounds with PfGluPho inh; diaphorase-coupled resazurin reduction, fluorescence, NADPH 10 uM; inhibition, % at 20 µM; hit rate 39% among 820;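 active means average inhibition reaching 50% or more with the compound at 20 µM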;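 further: resorufin red fluorescence formed as diaphorase reduces resazurin using NADPH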
Diaph ctr 30uM = inhibits diaphorase or oxidizes, flagging false PfG6PD hits; inhibition, % at 20 µM; hit rate 29% among 820; AID 504863; shares compounds with PfGluPho inh; Diaphorase/resazurin coupled assay, resorufin fluorescence, 30 uM NADPH;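 active means inhibition averaging 50% or more, tested at 20 µM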
Numbers stand for hits; n = inactive; x = no result shown. A selection: hits, their analogues and other compounds. The true share with any hit is near 2.4%.

SMILES	A3G deaminase	PfGluPho inh	SUMO HTRF inh	HKDC1 inhibitor	PfM18AAP inh	APOBEC3A inh	PfG6PD confirm	others
Cc1cccc(-n2ncc3c(NC4CCCCC4)ncnc32)c1	n	66	n	n	n	n	n
CCn1c(SCC(=O)c2cc(C)n(-c3ccc(C(=O)OC)cc3)c2C)nnc1-c1cccnc1	n	90.3	n	n	n	n	n
CC1=C(C)CS(=O)N(S(=O)(=O)c2ccc(Cl)cc2)C1 (stereo unspecified)	n	60.3	n	n	n	n	49.5	Diaphorase 10uM=n;Diaph ctr 30uM=n
COc1ccc(-n2c(C)cc(/C=N/Nc3nnc(C)n3N)c2C)cc1	n	65.9	n	n	48.0	n	n
Cc1nc2c(C)cccc2c2c1COC2	n	n	n	n	n	n	x
CN(C)c1ccc(N=Nc2ccccc2C(=O)OCC(=O)Nc2ccccc2C(F)(F)F)cc1	x	n	n	n	n	x	x
O=C(O)c1cccc(C(=O)O)n1	n	x	n	x	n	n	x
COc1ccc(N2CC(O)=C(c3nc4ccccc4s3)C2=N)c(OC)c1	n	64.0	n	n	n	n	n
COc1ccccc1Cn1c(/C=C/c2ccccc2)nc2ccccc21	n	67	n	n	n	n	n
Cc1ccc2nc(Cl)c(/C=N/Nc3ccc(C(=O)O)cc3)cc2c1	n	60.2	n	n	n	n	n
CC(=O)c1cccc(NC(=O)c2ccc(N(C)S(=O)(=O)c3ccc(C)cc3)cc2)c1	n	63.0	n	n	n	n	n
CCCCN(CC)CCNC(=O)c1cc2cc3ccc(Cl)cc3nc2o1	n	n	n	n	n	n	x
CC(C)c1nnc(NC(=O)c2cccc(-n3cnnn3)c2)s1	n	76.4	n	n	n	n	55.9	Diaphorase 10uM=53.2;Diaph ctr 30uM=n
O=C(CCC(=O)Nc1ccc(Cl)cc1Cl)N/N=C/c1ccc([N+](=O)[O-])o1	n	62	n	n	n	n	n
COc1ccc(OCC(=O)OCC(=O)NCC2CCCCC2)cc1	n	n	x	n	x	n	x
CN1CCSc2ccc(C(=O)NCc3ccccc3F)cc21	n	63.3	n	n	n	n	n
COCCN1C(=O)N[C@@H](c2cccs2)C(C(=O)OC)=C1C	n	n	n	n	n	n	x
N#CC(C(=O)O)=C1CCCC1	n	n	n	n	n	n	x
Cc1cccc(CNC(=O)c2ccc3c(c2)N(C)CCS3)c1	n	70.8	n	n	n	n	n
COCCCNC(=O)c1cn(C)c(=O)c2c1c1ccccc1n2C	n	n	n	n	n	n	x
CCN(CC)CCn1c(=S)[nH]c2ccc(Cl)cc2c1=O	n	n	n	n	n	n	x
Cc1ccc2c(c1)sc1nc(=O)n(-c3ccccc3)c(=O)n12	n	n	n	n	n	n	x
COc1cc(CNc2ccc3[nH]c(=O)[nH]c3c2)ccc1OCc1ccccc1C	n	n	n	n	n	n	x
COC(=O)C1=C(C(=O)OC)C(c2ccccc2O)c2sc(=O)[nH]c2S1 (stereo unspecified)	n	n	n	n	n	n	x
CCN(CC)c1nc(N)nc(NS(=O)(=O)c2ccc(Cl)cc2)n1	n	67	n	n	n	n	57	Diaphorase 10uM=54;Diaph ctr 30uM=n
SMILES	A3G deaminase	PfGluPho inh	SUMO HTRF inh	HKDC1 inhibitor	PfM18AAP inh	APOBEC3A inh	PfG6PD confirm	others
CCN(CC)CCn1c2ccccc2c(=O)c2c(O)ccc(O)c21	x	84.0	x	n	x	x	98.4	Diaphorase 10uM=n;Diaph ctr 30uM=n
CCNc1ccccc1CP(=O)(c1ccccc1)c1ccccc1O (stereo unspecified)	n	81	n	n	n	n	87	Diaphorase 10uM=n;Diaph ctr 30uM=n
COc1ccc(Nc2ccc3c(c2)=NC2(CCCCC2)[N+]=3[O-])cc1	n	78.5	n	n	n	n	n
O=S(=O)(Nc1ccc(-c2nc3cccnc3s2)cc1)c1cc(F)ccc1F	n	n	n	n	n	n	x
CCOC(=O)c1c(-c2ccc(OC)cc2)csc1NC(=O)CCN1C(=O)c2ccccc2C1=O	n	62	n	n	n	n	n
COC(=O)CSc1nc(C)cc(C(F)(F)F)c1C#N	n	n	n	n	n	n	x
COc1ccc(-n2c(COc3cccc4ccccc34)nnc2SCC#N)cc1	n	n	n	n	29	n	x
Clc1ccc(C2=Nn3c(Cn4nnc5ccccc54)nnc3SC2)cc1	n	63	n	n	n	n	n
O=C(/C=C/c1ccco1)N1CCN(S(=O)(=O)/C=C/c2ccccc2)CC1	n	n	n	n	n	n	x
COc1ccc(/C=N/Nc2nncn2N)cc1Br	n	79.3	n	n	28.2	n	n
CCOc1ccccc1N(CC(=O)N/N=C/c1cc(Br)ccc1OC)S(C)(=O)=O	n	118	n	n	n	n	72	Diaphorase 10uM=70;Diaph ctr 30uM=56
CNc1ccc(Br)cc(C(=O)/C=C/c2cccc(OC)c2)c1=O	n	n	n	n	n	n	x
COCCCNC(=O)Cc1c(C)c2c(cc(C)c3c(C(C)(C)C)coc32)oc1=O	n	n	n	n	n	n	x
CCOc1ccccc1CNc1ccc(O)cc1	x	73.9	n	n	n	x	63.4	Diaphorase 10uM=n;Diaph ctr 30uM=n
COc1cc(NS(=O)(=O)c2cn(C)cn2)cc(OC)c1	n	n	n	n	n	n	x
CCn1c(SCC(=O)Nc2ccc(C)cc2)nnc1-c1cnccn1	n	68	n	n	n	n	n
CC(C)c1ccc(/C=C2\Oc3c(ccc(O)c3CN3CCN(C)CC3)C2=O)cc1	n	n	n	n	n	n	x
NC(=O)COc1cccc(/C=N/NC(=O)c2ccc(-n3cccc3)cc2)c1	n	n	n	n	n	n	x
Clc1cccc(Nc2ncnc3c2cnn3-c2ccccc2)c1	n	83.4	n	n	x	n	n
CCOc1ccccc1C=NNC(=O)C(=O)NN=Cc1ccccc1OCC	x	n	x	n	x	x	x
O=C(NCCCn1ccnc1)c1ccc(Br)o1	n	n	n	n	n	n	x
COc1ccc(C2NC(=O)NC(C)=C2[N+](=O)[O-])cc1OC (stereo unspecified)	n	n	n	n	n	n	x
Cc1ccc(S(=O)(=O)c2nnn3c2nc(N2CCCCC2)c2ccccc23)cc1	n	72.2	n	n	n	n	n
CCOc1ccccc1OCCC(=O)OCC(=O)c1ccc[nH]1	n	n	n	n	n	n	x
CCn1c(SCC(=O)Nc2ccccc2OC)nnc1-c1cnccn1	n	78	n	n	n	n	53	Diaphorase 10uM=n;Diaph ctr 30uM=n
CCn1c(=Nc2ccc(N3CCOCC3)cc2)ccc2ccccc21	n	n	n	n	n	n	x
